Results: the RNAGym collection of RNA variant scans (doi:10.1126/science.aae0568)
This sample holds only a part of the variants without activity.

B1: tRNA (parent)
chain: GUUCCGUUGGCGUAAUGGUAACGCGUCUCCCUCCUAAGGAGAAGACUGCGGGUUCGAGUCCCGUACGGAACG

Variants of: B1
Experiment: yeast fitness relative to wild type (ratio to wild type); higher = fitter; tRNA-Arg(CCU), competitive growth, 37 C, YPD
How it was run: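 A pool of Saccharomyces cerevisiae strains, each with a tRNA-Arg(CCU) gene variant at the native genomic locus, was competed in YPD at 37°C for 24 hours across six parallel replicates. The variants had been chemically synthesised at a 3% per-site mutation rate over 69 sites, and gene amplicons before and after competition were read by 100-nucleotide paired-end sequencing. Darwinian fitness relative to wild type rested on changes in genotype frequencies. Genotypes required ≥ 100 starting reads, and estimates < 0.5 were set to 0.5.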

Row | Variant | yeast fitness
1 | GUUCCGUUGGCGUUAUAGUAACCCGUCUUCCUCGUAAGGAGAGGCCUGCGGGUGCGAGUCCCGUACGGAACG [A14U G17A G23C C29U C34G A43G A45C U54G] | ≤ 0.5
2 | GUUCCGUUGGCGUUAUAGUAACCCGUCUUCCUCGUAAGGAGAAGCCUGCGGGUGCAAGUCCCGUACGGAACG [A14U G17A G23C C29U C34G A45C U54G G56A] | ≤ 0.5
3 | GUUCCGUUGGCGUUAUGGUAACGCGUCUCCCUCCUAAGGAAAAGACUGCGGGUUCGAGUCCCGUACGGAACG [A14U G41A] | 0.674
4 | GUUCCGUUGGCGUUAUGGUAACGCAUCUCCCUCCUAAGGAGAAGACUGCGGGUUCGAGUGCCGUAGGGAACG [A14U G25A C60G C66G] | ≤ 0.5
5 | GUUCCGUUGGCGUUAUAGUAACGCGUCUGCCUCUAAACGAGAAGACUGCGGGUUGGAGUCCCGUACGGGCCG [A14U G17A C29G C34U U35A G38C C55G A69G A70C] | 0.511
6 | GUUCCGUUGGCGUUAUGGUAACACGUCUGCCUCCUAAGGAGAAGAAUGCGGGUUGGAGUCCCGUACGAAACG [A14U G23A C29G C46A C55G G68A] | ≤ 0.5
7 | GUUCCGUUGGCGUUAUGGUAACGCGUCUCCCUCCUAAGGAGAAGAAUGCGGGUUCGAGUCCCGUAUGGAACG [A14U C46A C66U] | ≤ 0.5
8 | GUUCCGUUGGCGUUAUGGUAACGCGUCUCCUUCCUAAGGAGAAGACUGCGAGUUCGAGUCCCCUACGGAACG [A14U C31U G51A G63C] | ≤ 0.5
9 | GUUCCGUUGGCGUUAUGGUAACGCGUCUUACUCCUAAGGAGAAGCCUGCGGGUUCGAGUCCCGUACGGAACG [A14U C29U C30A A45C] | ≤ 0.5
10 | GUUCCGUUGGCGUUAUGGUAACGCGUCUCUCUCCUAAGGAGAAGACUGCGGGUUCGAGUCCGGUGCGCAACG [A14U C30U C62G A65G G68C] | ≤ 0.5
11 | GUUCCGUUGGCGUUAUGGUAACGCGUCUCUCUCCUAAGGAGAAGACUGCGGGUUCGACUACCGUACGGAACG [A14U C30U G58C C60A] | ≤ 0.5
12 | GUUCCGUUGGCGUUAUGCUAACGCGUCUUCCUCCUAUGGAGAAGACUGCGGGUUCGAGUCCCGUACGGAACG [A14U G18C C29U A37U] | ≤ 0.5
13 | GUUCCGUUGGCGUUAUGGUAACGCGUCUCCCUCCUAAGGAGAAGACUGCGGGUUAGAGGCCCGUCCGGAACG [A14U C55A U59G A65C] | 0.561
14 | GUUCCGUUGGCGUUAUGGUAACGCGUCUCACUCCUAAGGAGAAGAUUGCGGGUUCGAGUCCAGUACGGAACG [A14U C30A C46U C62A] | ≤ 0.5
15 | GUUCCGUUGGCGUUAUCGUAACGAGUCUCGCUCCUAAGGAGAAGACUGCGGGUUCGAGUCCCGUACGGAACG [A14U G17C C24A C30G] | 0.524
16 | GUUCCGUUGGCGUUAUGGUAACGCGUCUCCCUCGUAAGGAGAAGACUGCGGGUUCGAGUCGCGUACGGAACG [A14U C34G C61G] | ≤ 0.5
17 | GUUCCGUUGGCGUUAUGGUAACGCGUCUCCCUCCUAAGGAGAAGACUGCGGGUUCGAGUCGCGUACGGAACG [A14U C61G] | ≤ 0.5
18 | GUUCCGUUGGCGUUAUGCUAACGCGUCUCCCUCCUAAGGAGAAGACUGCGGGUUCGAGUCCCGUACGGAACG [A14U G18C] | 0.583
19 | GUUCCGUUGGCGUUAUGGUAACGCGUCUCGCUCCUAAGGAGAAGACUGCGGGUUCGAGUCCCGUACGGAACG [A14U C30G] | 0.516

Row | Variant | yeast fitness
20 | GUUCCGUUGGCGUUAUGGUAACGCGUCUCACUCCUAAGGAGAAGACUGCGGGUUCGAGUCCCGUAUGGAACG [A14U C30A C66U] | 0.547
21 | GUUCCGUUGGCGUUAUGCUAACGCGUCUCCCUCCUAAGGAGAAGACUGCGGGUUCGAGUCCCGUACGGAGCG [A14U G18C A70G] | 0.715
22 | GUUCCGUUGGCGUUAUGGUAACGCGUCUCCGUCCUAAAGAGAAGACUGCGGGUUCGAGUCCCGUACGGAACG [A14U C31G G38A] | 0.657
23 | GUUCCGUUGGCGUUAUGGUAACGCGUCUCCCUCCUAAGGAGAAGACUGGGGGUUCGUGUCCCGUACGGAACG [A14U C49G A57U] | ≤ 0.5
24 | GUUCCGUUGGCGUUAUGGUAACGCGUCUCACUCCUAAGGAGAAGACUGCGGGUUCGAGUCCCGUCCGGAACG [A14U C30A A65C] | ≤ 0.5
25 | GUUCCGUUGGCGUUAUAGUAAUGCGUCUCCCUCCUAAGGAGAAGACUGCGGGUUCGAGUCCAGUACGGAACG [A14U G17A C22U C62A] | ≤ 0.5
26 | GUUCCGUUGGCGUUAUGGUAACGCGUCUUCCUCCUAUGGAGAAGACUGCAGGUUCGAGUCCCGUACGGAACG [A14U C29U A37U G50A] | ≤ 0.5
27 | GUUCCGUUGGCGUUAUGGUAACGCAUCUCCCUCCUAAGGAGAAGACUGCGGGUUCGAGUCCAAUACGGAGCG [A14U G25A C62A G63A A70G] | ≤ 0.5
28 | GUUCCGUUGGCGUUAUGGUAACGCAUCUCCCUCCUAAGGAGGAGACUGCGGGUUCGAGUCCCGUAGGGAACG [A14U G25A A42G C66G] | 0.767
29 | GUUCCGUUGGCGUUAUGGUAACGCGUCUCCCUCCUAAGGAGAAAACUGCGGGUUCGACUCCCGUACGGAACG [A14U G44A G58C] | ≤ 0.5
30 | GUUCCGUUGGCGUUAUGGUAACGCGUCUCCCUCAUAAGGAGAAGAUUGCGGGUUCGAGUCCCGUACGGAACG [A14U C34A C46U] | ≤ 0.5
31 | GUUCCGUUGGCGUUAUGGUAACGCGUCUCCCUCCUAAGGAGAAGACUGAGGGUUCGAGUCCCGUACGGAACG [A14U C49A] | 0.543
32 | GUUCCGUUGGCGUUAUGGUAACCCGUCUCCCUCCUAAGGAGAAGACUGCGGGUUCGAGUCCCGUACGGACCG [A14U G23C A70C] | 0.586
33 | GUUCCGUUGGCGUUAUAGUAACGCGUCUCCUUCCUAAGGAGAAGACUGCGGGUUCGAGUCACGUACGCAACG [A14U G17A C31U C61A G68C] | ≤ 0.5
34 | GUUCCGUUGGCGUUAUGGUAACGCGUCUCCCUCCUAAGGAGAAGACUGCGGGUUAGAGUCCCGUACGGAACG [A14U C55A] | 0.575
35 | GUUCCGUUGGCGUUAUGGUAACGCGUCUCCCUCCUAAGGAGAAGACUGCGGGUUGGAGUCCCGUACGGAACG [A14U C55G] | 0.578
36 | GUUCCGUUGGCGUUAUGGUAACGCGUCUCCCUCCUAAGCAGAAGACUGCGGGUUCGAGUCCCGUACGGAACG [A14U G39C] | 0.507
37 | GUUCCGUUGGCGUUAUGGUAACGCGUCUCCCUCCUAAGGACAAGACUGUGGGUUCGAGUCCCGUUCGGAACG [A14U G41C C49U A65U] | ≤ 0.5
